Source: PubChem BioAssay
Only some compounds are listed: those with a hit (about 3% of all), similar ones and a draw of the others.
GRIN3A LBD mod = NR3A (human) ligand-binding domain modulation | AID 1259313 | NR3A LBD differential scanning fluorimetry, Tm shift; 0% = protein alone, 100% = glycine-bound protein | Tm shift relative to glycine control, % at 25 µM | 2.5% of 340,000 active;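 active = melting temperature shift of at least 10% of the positive control shift, at one fixed dose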
aDG glyco act = increases alpha dystroglycan glycosylation. activation, % at 10 µM. Pro5-aDG cells, alpha-DG glycosylation AlphaScreen (IIH6); 0% Pro5, 100% B10-LARGE cell signal. 0.22% of 360,000 active;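 active = activation of at least 8% versus controls, or a plate z-score of at least 8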;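 note: Pro5 are CHO cells carrying HIG-tagged alpha-DG that lacks glycosylation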
GC-B act = GC-B (human) receptor activation; P20594; 0.11% of 370,000 active; HEK293-GC-B cells, CNP EC30, cGMP TR-FRET; 0% at EC30 CNP, 100% saturating CNP; activation, % at 10 µM;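 active = activation at 10 µM reaching about 35% in either raw or pattern-adjusted values, limit read from the data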
GASC-1 inh = blocks human GASC-1 demethylase activity; GST-JMJD2C(1-420) H3K9me3 demethylation, DELFIA europium; 0.069% of 330,000 active; Q9H3R0; inhibition, % at 2.35 µM; AID 2099;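 active = more than half of a compound's replicate wells show inhibition beyond 50%, single wells judged on their own value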;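 note: signal counts dimethyl H3K9 product captured on neutravidin plate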
Hep lipid drop = hepatic lipid droplet formation modulation | AML12 mouse hepatocytes, oleate lipid droplets, BODIPY imaging | inhibition, % at 6.5 µM | 0.4% of 240,000 active;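 active = lipid droplet intensity inhibited by at least 50%, with more than 500 cells counted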
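Material – mouse AML12 hepatocyte cell line, fixed after treatment · Compound dosing – one dose, 6.5 µM compound · Times – compound with oleate, overnight · Measured by – Image-based BODIPY and DAPI two-channel analysis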
GC-A act = GC-A (human) enzyme activation. P16066. HEK293 GC-A cells, cGMP TR-FRET, EC30 ANP; 0% at EC30 ANP, 100% saturating ANP. activation, % at 10 µM. 0.14% of 370,000 active; in the data active = activation above about 40%
Target sequence (P16066 whole entry, looked up): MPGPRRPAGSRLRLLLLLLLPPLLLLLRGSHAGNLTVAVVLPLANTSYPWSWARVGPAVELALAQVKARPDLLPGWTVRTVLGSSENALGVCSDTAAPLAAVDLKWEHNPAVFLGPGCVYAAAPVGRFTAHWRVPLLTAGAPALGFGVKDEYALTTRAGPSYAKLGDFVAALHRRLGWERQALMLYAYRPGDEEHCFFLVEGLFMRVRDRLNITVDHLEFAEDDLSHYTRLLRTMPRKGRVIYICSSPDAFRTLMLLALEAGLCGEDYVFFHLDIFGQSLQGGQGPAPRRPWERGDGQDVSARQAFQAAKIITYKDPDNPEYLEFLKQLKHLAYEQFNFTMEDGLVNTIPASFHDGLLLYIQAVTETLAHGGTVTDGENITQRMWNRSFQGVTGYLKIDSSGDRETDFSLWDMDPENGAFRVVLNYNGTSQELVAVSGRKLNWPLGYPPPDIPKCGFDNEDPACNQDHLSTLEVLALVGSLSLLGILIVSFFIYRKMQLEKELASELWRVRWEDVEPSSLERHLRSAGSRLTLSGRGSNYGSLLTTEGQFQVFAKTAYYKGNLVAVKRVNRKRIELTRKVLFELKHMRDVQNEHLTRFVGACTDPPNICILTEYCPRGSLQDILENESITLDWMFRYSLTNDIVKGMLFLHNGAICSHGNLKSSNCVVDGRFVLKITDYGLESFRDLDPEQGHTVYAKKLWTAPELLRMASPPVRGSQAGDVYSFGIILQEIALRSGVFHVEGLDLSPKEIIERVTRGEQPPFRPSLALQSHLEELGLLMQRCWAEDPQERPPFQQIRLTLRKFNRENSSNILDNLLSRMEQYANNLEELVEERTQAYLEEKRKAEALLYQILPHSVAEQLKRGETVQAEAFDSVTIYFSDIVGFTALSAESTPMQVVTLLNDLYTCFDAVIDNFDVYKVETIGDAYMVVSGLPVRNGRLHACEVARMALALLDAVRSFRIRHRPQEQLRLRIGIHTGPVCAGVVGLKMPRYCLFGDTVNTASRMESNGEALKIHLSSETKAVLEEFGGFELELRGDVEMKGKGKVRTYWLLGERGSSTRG
Of the large screens only hits and unclear results are named; the others gave an inactive call.

COc1ccc(C)cc1NC(=O)Nc1ccccc1	none
COc1ccc(C2C(C(=O)Nc3ccc(Cl)cc3)CCC(=O)N2c2ccc(OC)cc2)cc1 (stereo not drawn)	none (no result: GRIN3A LBD mod, aDG glyco act, GASC-1 inh, Hep lipid drop)
CCOc1ccc(CCNC(=O)COC(=O)c2ccccc2O)cc1OCC	none
O=C(Nc1cccnc1)c1cccnc1Cl	none
COc1cccc(/C=N/NC(=O)c2cccc3ccccc23)c1OC	none (no result: Hep lipid drop)
COc1cc(F)ccc1Oc1cccc2c1S(=O)(=O)N(C1CC1)C[C@@H](COCc1ccccc1)O2	none (no result: GRIN3A LBD mod, aDG glyco act, GASC-1 inh, Hep lipid drop)
c1ccc(-c2nnc(-c3ccccc3)nn2)cc1	none
Cc1ccsc1/C=N/NC(=O)c1nnn(-c2nonc2N)c1CSc1ccccc1	GRIN3A LBD mod 36
O=C(COCc1ccccc1)N1CC[C@H]2[C@H](CCCN2Cc2ccccc2)C1	none (no result: GRIN3A LBD mod, aDG glyco act, GASC-1 inh, Hep lipid drop)
Cc1ccccc1Nc1nc(N)nc(CSc2nc3ccccc3s2)n1	none
COc1cccc(C(C(=O)NC(C)(C)C)N(CCC(C)C)C(=O)CCC(=O)Nc2cc(C)on2)c1OC (stereo not drawn)	none
O=C(CCCN1C(=O)/C(=C/c2cccs2)SC1=S)Nc1cc([N+](=O)[O-])ccc1O	none
CCc1ccc(NC(=O)c2ccc3nc(N)sc3c2)cc1	GRIN3A LBD mod 16
CC(C)CC(=O)NC(NC(=S)Nc1ccccc1)C(Cl)(Cl)Cl (stereo not drawn)	none
Clc1ccc(C2=NN(c3ccccc3)C(c3ccco3)C2)cc1 (stereo not drawn)	none
COc1cc(/C=N/N(c2ccccc2)c2ccccc2)ccc1O	none
COc1cc(/C=C(\C#N)C(=O)NCC2CCCO2)ccc1O (stereo not drawn)	none
COCCCNc1nc(-c2ccncc2)nc2ccccc12	none (no result: Hep lipid drop)
CCC(CO)Oc1cc(NCc2ccc(C(C)(C)C)cc2)c2ncn(C(C)C)c2c1 (stereo not drawn)	aDG glyco act 5.2 (no result: Hep lipid drop)
Cc1noc2ncnc(Sc3ccc(Cl)cc3)c12	GRIN3A LBD mod 10
O=C(Nc1ccc(NC(=S)NC(=O)c2ccccc2Cl)cc1)c1cccc(Cl)c1	GRIN3A LBD mod 18 (no result: Hep lipid drop)
Cc1ccc(C)c(N(C)C(=O)c2cc3c(=O)[nH]c4ccc(C)cc4c3s2)c1	GC-B act 37
O=S1(=O)c2ccccc2-c2c(nnn2Cc2ccccc2)CN1C1CC1	none (no result: GRIN3A LBD mod, aDG glyco act, GASC-1 inh, Hep lipid drop)
COc1cccc(/C=N/Nc2ccc([N+](=O)[O-])cn2)c1O	GRIN3A LBD mod 29
O=C(Nc1cc(S(=O)(=O)N2CCCCC2)ccc1O)c1ccccc1NS(=O)(=O)c1ccc(F)cc1	GRIN3A LBD mod 21.0
Fc1cccc(Nc2ncnc3sc4c(c23)CCC4)c1	GRIN3A LBD mod 13
Cc1ccc(Nc2c(-c3ccc(C)o3)nc3cnccn23)cc1	GC-B act 40 (no result: Hep lipid drop)
O=C(CC(=O)c1ccccc1)c1ccccc1	none (no result: GASC-1 inh, Hep lipid drop)
CC(C)CNC(=O)OCc1cn(Cc2ccccc2C(F)(F)F)nn1	none (no result: GRIN3A LBD mod, aDG glyco act, GASC-1 inh, Hep lipid drop)
O=C(NCc1ccco1)/C(=C/c1ccc(F)cc1)NC(=O)c1ccccc1	none
CNc1nc(N/N=C/c2ccc([N+](=O)[O-])cc2)nc(Nc2ccccc2)n1	GRIN3A LBD mod 30
CCCCCCCCCCOC(=O)Cn1c(COc2ccccc2C)[n+](C)c2ccccc21	GRIN3A LBD mod 31.0 (no result: GC-B act, GC-A act)
COc1ccc(-c2nc(NC(=O)c3ccc(OCC(=O)Nc4ccc(F)cc4)c(OC)c3)sc2C)cc1	GRIN3A LBD mod 11
Cc1ccc(NC(=O)C2CCCN2S(=O)(=O)c2cccnc2)cc1C (stereo not drawn)	none (no result: GRIN3A LBD mod, aDG glyco act, GASC-1 inh, Hep lipid drop)
O=C(N/N=C/c1cc(Br)cc(Cl)c1O)c1ccc2c(c1)OCO2	GRIN3A LBD mod 11 (no result: Hep lipid drop)
Nc1nc(Nc2ccc(Cl)cc2)nc2ccccc12	GRIN3A LBD mod 39
O=C(Nc1cccc(O)c1)c1cccc(C(=O)Nc2cccc(O)c2)c1	GRIN3A LBD mod 34
CC(C)Cn1nc(C(=O)Nc2nnc(C3CC3)s2)c2ccccc2c1=O	none (no result: Hep lipid drop)
COc1cc(Nc2ccccn2)cc(C(=O)Nc2cccc(C(F)(F)F)c2)c1	GRIN3A LBD mod 20.7
O=C(N/N=C/c1ccccc1[N+](=O)[O-])c1ccc2nc[nH]c2c1	none
O=C(CCN1C(=O)/C(=C/c2ccc(F)cc2)SC1=S)Nc1cc([N+](=O)[O-])ccc1O	GRIN3A LBD mod 18
C/C(=N\Nc1ccc([N+](=O)[O-])cc1)c1cccc(N)c1	GRIN3A LBD mod 29 (no result: Hep lipid drop)
O=C(C(=O)N1CCN(c2ccncc2)CC1)c1cccc(Br)c1	none (no result: GRIN3A LBD mod, GASC-1 inh, Hep lipid drop)
Cc1ccc(S(=O)(=O)ON2C(=O)c3ccccc3C2=O)c(C)c1	GRIN3A LBD mod 22, GC-B act 46, GC-A act 41
NC(=O)C(=O)N/N=C/c1c[nH]c2ccc(Br)cc12	none
C#CCNC(=O)C[C@H]1C[C@@]2(C(=O)OC)C(=C[C@H](COCc3ccccc3)O[C@@H]2C)N(Cc2cccc3ccccc23)C1=O	none (no result: GRIN3A LBD mod, aDG glyco act, GASC-1 inh, Hep lipid drop)
CC(C)CNc1cccc2c1S(=O)(=O)N(Cc1cn(Cc3cccc(C(F)(F)F)c3)nn1)Cc1ccccc1O2	none (no result: GRIN3A LBD mod, aDG glyco act, GASC-1 inh, Hep lipid drop)
Cc1cc(C)c(C)c(S(=O)(=O)ON2C(=O)c3ccccc3C2=O)c1C	GC-B act 47, GC-A act 42 (no result: Hep lipid drop)
O=C1C=CC(=O)N1CCCCCCN1C(=O)C=CC1=O	GC-B act 36 (no result: aDG glyco act)
N#Cc1cccc(NC(=O)OC2CC3CC2[C@H]2CCCCN2C3)c1 (stereo partly drawn)	none (no result: GRIN3A LBD mod, aDG glyco act, GASC-1 inh, Hep lipid drop)
N=C1C(c2nc3ccccc3s2)=C(O)CN1C1CCC(O)CC1 (stereo not drawn)	none (no result: aDG glyco act)
CN(C)c1ccc(NC(=O)c2sc(SCC(=O)Nc3ccc(Br)cc3)nc2N)cc1	GRIN3A LBD mod 16 (no result: Hep lipid drop)
COc1ccccc1NS(=O)(=O)c1cc(NC(=O)C(C)C)ccc1N1CCCCC1	none
COc1ccccc1NC(=O)Nc1nc(CC(=O)Nc2cccc(F)c2)cs1	GRIN3A LBD mod 28.3 (no result: Hep lipid drop)
OCCN(CCO)c1ccc(C(c2ccc(Cl)cc2)c2ccc(N(CCO)CCO)cc2Cl)c(Cl)c1	GRIN3A LBD mod 28
O=C(Nc1cccc(Cl)c1)c1ccc(F)c(S(=O)(=O)NCc2cccs2)c1	GRIN3A LBD mod 13
CCCN(CC(=O)Nc1ccccc1Br)CC(=O)Nc1ccc(F)c(F)c1F	none
CC(=O)Oc1ccc(-c2cc3ccc(OC(C)=O)cc3oc2=O)cc1	none (no result: Hep lipid drop)
Cc1n[nH]c(=O)nc1Nc1ccc(O)cc1	none
